# 697 NFkB inh = lowers PMA/ionomycin-induced NF-kB signal in 697 B cells. 697 B-cell NF-kB luciferase reporter, 16 h. inhibition, % at 4 µM. hit rate 0.33% among 330,000; in the data active = inhibition above about 35%
# Jurkat NFkB inh = inhibitors of the PMA/ionomycin-induced NF-kB reporter in Jurkat cells; PMA/ionomycin-induced NF-kB luciferase reporter, luminescence; hit rate 0.53% among 330,000; inhibition, % at 4 µM; in the data active = inhibition above about 50%
# XBP1 UPR activ = activators of adaptive arm of unfolded protein response (XBP1). hit rate 0.33% among 330,000. AID 463104. activation, % at 20 µM. CHO-XBP1 luciferase reporter, IRE1-XBP1 UPR activation, luminescence; percent of tunicamycin response, DMSO as zero;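 active = versus positive control, 20 µM dose yields 30% or more activation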;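 also: 100% = tunicamycin at 10 µg/mL and 0% = DMSO only wells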
#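 Material: CHO cell line with stable XBP1 luciferase reporter; schedule: 16-18 h cell attachment at 37 °C, then 6 h compound exposure; signal: glow luminescence from Steady-Glo reagent; medium: serum-containing F12 medium, 10% FBS; benchmarks: tunicamycin 10 µg/mL and vehicle-only wells; read-out: percent activation relative to tunicamycin reference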
# CRFBP-R2 block = antagonists of CRF-binding protein/CRF-R2 receptor complex | HEK293 CRF-R2/CRF-BP, CRF-induced calcium fluorescence | inhibition, % at 11.8 µM | hit rate 0.59% among 350,000 | AID 588475;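 active = inhibition of the ligand-induced calcium signal above about 50% at the single tested concentration, limit read from the data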
# UPR CHOP act = activators of apoptotic arm of unfolded protein response (CHOP); AID 449763; activation, % at 10 µM; CHO-CHOP luciferase reporter, UPR activation, luminescence; percent of tunicamycin response over DMSO baseline; hit rate 0.34% among 330,000;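 active = at 10 µM dose, activation of 40% or more, normalized to positive control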;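 also: 100% = tunicamycin at 10 µg/mL and 0% = DMSO alone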
#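 Assay system: CHO cells with stable CHOP pathway luciferase reporter; Buffer or medium: F12 plus 10% serum; Times: 16-18 h cell attachment, then 6 h compound exposure, 37 °C; Signal: luciferase luminescence; Read-out basis: percent activation relative to tunicamycin control; Control set: tunicamycin high control, DMSO low control.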
# Jurkat NFkB conf = lowers PMA/ionomycin-induced NF-kB signal in Jurkat cells; shares compounds with Jurkat NFkB inh; Jurkat NF-kB luciferase, 16 h; inhibition, % at 4 µM; hit rate 27% among 2,700; AID 435020;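 active = inhibition reaching about 45% at 4 µM in either replicate, limit read from the data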;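 also: plate controls were PMA/ionomycin stimulated DMSO wells for no effect and unstimulated DMSO wells for full effect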
# * hit, by the source's call; . = not tested or not shown. Most compounds without a hit are left out; they make up all but 1.8% or so of the library.
SMILES,697 NFkB inh,Jurkat NFkB inh,XBP1 UPR activ,CRFBP-R2 block,UPR CHOP act,Jurkat NFkB conf
CCc1ccc(-n2nc3cc(C)c(N)cc3n2)cc1,-218.1,-167.1,-4.1,-14.6,0.5,-32.7
COC(=O)c1ccccc1NC(=O)CSc1nc(-c2ccco2)cc(C(F)(F)F)n1,-0.2,56.1*,10.6,-9.7,0.4,42.5
CN1C2=CC=CC=CC2=[N+](C)C12C=CC(=[N+]([O-])[O-])C=C2[N+](=O)[O-] (centres undefined),10.6,0.0,0.6,8.7,5.7,.
O=C(OCc1ccccc1)N1CCCC2CC1c1ccccc12 (centres undefined),.,.,.,-6.0,.,.
O=C(Nc1ccccc1)c1ccc(S(=O)(=O)N2CCOCC2)cc1,6.1,-8.0,0.9,-14.4,4.9,.
COCC(C)Nc1ncnc2c1cnn2-c1ccc(Cl)cc1 (centres undefined),-191.1,-174.8,-0.3,-2.4,9.9,-100.5
Nc1ccc2c(c1)C(=O)c1ccccc1C2=O,-61.3,-66.6,5.8,2.1,0.5,.
CC(CC(=O)NNC(=O)c1cccc(Cl)c1)c1ccccc1 (centres undefined),-6.1,-4.1,5.8,-8.9,0.6,.
O=C(CC(Nc1ccccc1)C(=O)O)c1ccccc1 (centres undefined),-145.8,-117.3,-0.9,1.5,5.2,.
Cc1ccc(S(=O)(=O)N2CCCCC2)cc1NC(=O)Cc1c[nH]c2ccccc12,-78.5,65.7*,-0.5,15.5,2.5,20.8
CCOc1ccc2c(c1)OC(c1ccc(OC)cc1)(C(F)(F)F)NC2=O (centres undefined),-11.8,56.6*,14.8,-12.9,4.4,39.8
O=S1OCCN1c1ccccc1 (centres undefined),-15.6,2.4,-0.5,-7.1,0.3,.
C[C@H](CO)N1C[C@H](C)[C@@H](CN(C)S(=O)(=O)c2cccs2)Oc2ccc(NS(=O)(=O)c3ccccc3)cc2CC1=O,19.3,2.5,-2.5,5.1,-1.3,.
CCOC(=O)COc1cccc2c(=O)n(CC(=O)NCc3ccccc3)ccc12,-6.2,63.2*,7.2,29.4,-0.6,49.5
Clc1ccc(-c2nnc(-c3ccccc3Cl)o2)cc1,-203.2,-193.5,-1.1,-28.5,-1.2,-128.7
CCC(=O)N1c2ccc(S(=O)(=O)N3CCN(c4ccc([N+](=O)[O-])cc4)CC3)cc2CC1C (centres undefined),31.6,51.7*,-3.7,-14.0,9.4,64.8*
C(=N\Nc1nc(-c2ccccn2)nc2ccccc12)/c1ccccc1,-29.7,101.0*,12.8,.,527.4*,15.4
CC1(C)CC2CC(C)(CN2S(=O)(=O)c2ccc(C(=O)Nc3cccc(S(=O)(=O)N4CCOCC4)c3)cc2)C1 (centres undefined),-16.3,63.4*,-2.5,-1.9,1.2,69.3*
Cc1ccc(C(=O)NCC(=O)Nc2ccc(S(=O)(=O)Nc3cc(C)nc(C)n3)cc2)cc1,-25.2,-9.7,4.1,-2.1,0.9,.
CNC(=O)c1ccc(Nc2nnc(-c3ccc(O)cc3)c3ccccc23)cc1,-9.0,-4.3,-0.4,11.6,1.5,.
Cc1cc(C(=O)OCC(=O)N2CC(C)OC(C)C2)c(C)n1-c1ccccc1 (centres undefined),11.5,1.9,-2.0,6.3,-1.6,.
COc1ccc(C(=O)c2ccc(N(C)C)cc2)c(OC)c1,-51.5,67.9*,-0.7,21.3,1.0,47.0*
O=[N+]([O-])c1ccc(N2CCN(c3cccc(Cl)c3)CC2)nc1,4.6,61.3*,-2.3,-0.7,-1.2,15.4
O=C(CN1C(=O)c2ccccc2C1=O)NCC(=O)Nc1ccccc1,.,.,.,-2.8,.,.
[N-]=[N+]=NC1CC(CO)OC1n1ccc(=O)[nH]c1=O (centres undefined),25.5,-2.4,-0.9,9.6,-0.6,.
SMILES,697 NFkB inh,Jurkat NFkB inh,XBP1 UPR activ,CRFBP-R2 block,UPR CHOP act,Jurkat NFkB conf
COc1ccc(-c2nnc(SCc3ccccc3F)o2)cc1OC,-28.2,-30.3,16.6,35.9,0.0,.
C[C@H](O)[C@@H]1C(=O)N2CCc3c([nH]c4ccccc34)[C@@H]2C[C@@H]1N(C)Cc1ccc(Cl)cc1,.,.,.,10.8,.,.
CC(=O)c1cccc(S(=O)(=O)N2CCC(C(=O)Nc3cccc(C(=O)NC4CC4)c3)CC2)c1,16.0,12.7,0.9,1.6,2.9,.
Cc1cccc(N(C)S(=O)(=O)c2ccc(-c3cc(C)no3)s2)c1,6.8,42.8,4.5,8.1,1.6,.
Cc1onc(-c2ccccc2)c1C(=O)Nc1nnc(C(C)(C)C)s1,-0.4,4.9,-0.3,-10.0,3.0,.
Cc1cc(C(=O)Nc2ccc(Cl)cc2)c(C)n1Cc1cccs1,-181.1,-59.9,-3.5,1.9,2.7,.
CC(C)(C)c1ccc(C(=O)Nc2ccc([N+](=O)[O-])cn2)cc1,-95.8,-182.3,-3.4,-3.4,2.2,-113.0
C#Cc1ccc([C@@H]2C=C(C(=O)N3CCN(Cc4ccccc4)CC3)O[C@H](OCCCCO)C2)cc1,-17.6,80.1*,1.4,.,7.2,42.8
COc1cccc(CNS(=O)(=O)c2c(C)[nH]c(C)c2C(=O)N2CCCC2)c1,3.4,7.3,-1.6,7.2,-1.0,.
O=C(COc1ccc(S(=O)(=O)NC2CCCCC2)cc1)NCc1cccnc1,-12.5,0.6,-2.0,0.5,2.2,.
Cc1cccc(-n2c(SCC(=O)N3CC(=O)Nc4ccccc43)nc3ccccc3c2=O)c1,24.7,5.3,2.8,-19.9,0.9,.
Cc1cc(C)c2nc(C)cc(N/N=C/c3ccc(O)cc3)c2c1,-6.7,98.0*,3.2,-23.4,14.8,81.3*
CN(C)c1nc(N)c(C#N)c(C#N)c1C#N,.,.,.,-26.0,.,.
Cc1cc(N2CCN(C)CC2)nc2ccc(NC(=S)N3CCN(c4cccc(Cl)c4)CC3)cc12,17.8,-7.3,0.2,13.4,1.8,.
Cn1c(=O)oc2cc(S(=O)(=O)N3CCCc4ccccc43)ccc21,-47.2,55.4*,-3.1,-17.1,-1.3,32.4
Nc1cc(C(=O)OCC(=O)NCCC2=CCCCC2)ccc1Cl,3.2,-0.9,-3.2,10.0,-2.3,.
O=C(/C=C/c1cccs1)N1CCc2ccccc21,-193.5,-161.0,-3.1,23.6,-3.1,-102.3
CS(=O)(=O)Nc1ccc(C(=O)Nc2ccccc2Cl)cc1,16.6,-5.7,-3.8,-12.5,1.7,.
COc1ccccc1N1CCN(C(=O)c2ccc(COc3cccc4c3OC(C)(C)C4)cc2)CC1,-19.8,1.9,-5.0,11.8,0.4,.
CCOC(=O)COc1cccc2c(=O)n(CC(=O)N3CCCCC3)ccc12,12.2,-4.1,-1.1,2.7,1.0,.
CC(C)Nc1ccc(C(CC(N)=O)NC(=O)Cc2ccc(Br)cc2)cc1[N+](=O)[O-] (centres undefined),-39.6,84.1*,0.4,-4.8,-0.2,58.5*
COc1ccc(/C=N/NC(=O)c2cccnc2)cc1Cn1nc([N+](=O)[O-])c(Br)c1C,-41.4,51.8*,4.8,.,-1.5,40.8
OCc1cccc[n+]1Cc1ccccc1,16.3,15.6,1.9,7.9,0.3,.
COc1ccccc1C(C#N)c1cccc(Cl)n1 (centres undefined),6.1,4.8,-2.0,8.9,2.4,.

# Screening data from PubChem BioAssay.
